From ChEMBL document CHEMBL1140098, “Dipeptide boronic acid inhibitors of dipeptidyl peptidase IV: determinants of potency and in vivo efficacy and safety” (J Med Chem, 2008)

How the values were obtained:
Mus musculus = experiment: Reduction of glucose level in po dosed C57BL/6 mouse by oral glucose tolerance test; format: functional, organism-based
Summary of the method: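 Male C57BL/6 mice, 7-8 per group, fasted 20 h, given vehicle or inhibitor by oral gavage at various doses. Oral glucose challenge (5 g/kg) 60 min later. Blood glucose read at 5 time points over 120 min.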

Rattus norvegicus [1] = experiment: Inhibition of DPP4 in po dosed Sprague-Dawley rat plasma after 24 hrs; format: functional, organism-based
Summary of the method: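 Sprague-Dawley rats, 4-6 per inhibitor, single oral gavage dose across a dose range. Plasma DPP-IV activity sampled 6 times over 24 h post-dose. Percent change derived by comparing each treated sample's plasma activity with its own predose activity.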

Rattus norvegicus [2] = experiment: Inhibition of DPP4 in Sprague-Dawley rat plasma at 6 mg/kg, po after 4 hrs; settings: read-out: INH
[3] = Toxicity in po dosed Sprague-Dawley rat assessed as maximum tolerated dose; format: organism-based; settings: in vivo
Summary of the method: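 Sprague-Dawley rats given escalating single doses; animals observed for adverse signs; lethargic or dead animals necropsied; maximum tolerated dose taken as the highest dose without adverse effects.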

Rattus norvegicus [4] = experiment: Toxicity in po dosed Sprague-Dawley rat assessed as maximum tolerated dose relative to Val-boroPro; format: organism-based; settings: in vivo
Dipeptidyl peptidase 4 = Dipeptidyl peptidase 4 (Homo sapiens, UniProt P27487); experiment: Inhibition of human placental DPP4
[5] = Therapeutic index, ratio of MTD to drug level causing maximal reduction of glucose AUC in po dosed Sprague-Dawley rat; settings: in vivo

Chain of Dipeptidyl peptidase 4 (P27487 whole entry): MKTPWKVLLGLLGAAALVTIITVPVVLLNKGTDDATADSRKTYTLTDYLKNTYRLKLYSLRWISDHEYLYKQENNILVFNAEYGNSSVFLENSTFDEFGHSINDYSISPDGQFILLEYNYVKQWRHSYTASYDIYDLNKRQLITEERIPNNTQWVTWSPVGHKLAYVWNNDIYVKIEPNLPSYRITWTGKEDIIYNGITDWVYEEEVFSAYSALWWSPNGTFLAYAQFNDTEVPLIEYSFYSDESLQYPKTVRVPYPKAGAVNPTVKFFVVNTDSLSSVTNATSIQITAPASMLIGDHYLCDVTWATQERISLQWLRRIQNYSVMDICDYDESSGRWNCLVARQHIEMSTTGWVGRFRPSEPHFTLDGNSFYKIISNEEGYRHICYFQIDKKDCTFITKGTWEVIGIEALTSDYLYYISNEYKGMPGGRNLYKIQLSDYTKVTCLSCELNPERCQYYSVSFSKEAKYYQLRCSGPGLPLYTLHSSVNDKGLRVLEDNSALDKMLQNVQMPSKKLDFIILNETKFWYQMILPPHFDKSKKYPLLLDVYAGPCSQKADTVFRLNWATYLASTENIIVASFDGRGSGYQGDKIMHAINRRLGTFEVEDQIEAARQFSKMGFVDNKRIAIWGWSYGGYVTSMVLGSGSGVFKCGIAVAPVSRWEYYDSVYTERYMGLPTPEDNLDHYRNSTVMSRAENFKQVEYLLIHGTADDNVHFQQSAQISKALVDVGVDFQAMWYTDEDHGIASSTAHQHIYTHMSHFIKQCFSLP

Compound | Activity (Mus musculus) | Activity (Rattus norvegicus [1]) | inhibition in vivo at 6 mg/kg (Rattus norvegicus [2]) | MTD [3] | Activity (Rattus norvegicus [4]) | Ki (Dipeptidyl peptidase 4) | selectivity ratio [5]
C[C@H](NC(=O)[C@@H](N)CCC(=O)O)B(O)O | Dose-dependent effect | Dose-dependent effect | 80% | > 500 mg/kg | 20000 | – | –
CC(=O)N[C@H](C(=O)N1CCC[C@H]1B(O)O)C(C)C | – | – | – | – | – | 3300 nM | –
CC[C@H](C)[C@H](N)C(=O)N1CCSC1 | – | – | – | > 700 mg/kg | > 28000 | – | > 35
CC(C)[C@H](N)C(=O)N1CCC[C@H]1B(O)O [TALABOSTAT] | Dose-dependent effect | Dose-dependent effect | – | – | 1 | – | –
CC[C@@H](C)[C@H](N)C(=O)N1CCSC1 | – | – | – | < 300 mg/kg | < 12000 | – | < 15
NCC(=O)N1CCC[C@H]1B(O)O | – | – | – | – | – | 0.4 nM | –
N[C@@H](CCC(=O)O)C(=O)N1CCC[C@H]1B(O)O | – | – | – | – | – | 1.8 nM | –
C[C@H](N)C(=O)N1CCC[C@H]1B(O)O | Dose-dependent effect | Dose-dependent effect | – | – | 200 | – | –
